Assay results reported in ChEMBL document CHEMBL1155935, “Epoxydons and a pyrone from the marine-derived fungus Nigrospora sp. PSU-F5” (2008).
In brackets after ≈: the same amount, converted by molar mass. Activity calls are given as the source filed them. The calls are words filed in the database; no cut-off is given here.

Columns and labels:
Staphylococcus aureus [1] = assay: Antimicrobial activity against methicillin-resistant Staphylococcus aureus; format: functional
Method in brief: (§1)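 Agar microdilution MIC. Compounds in DMSO, serially 2-fold diluted and mixed 1:100 into melted Mueller-Hinton agar, giving final concentrations of 0.03–128 µg/mL. Strains were S. aureus ATCC 25923 and MRSA SK1. Inocula were spotted onto the agar and incubated at 35 °C for 18 h. MIC was the lowest concentration preventing visible growth. Vancomycin was the positive control; DMSO agar was the growth control.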

Staphylococcus aureus [2] = assay: Antimicrobial activity against Staphylococcus aureus; format: functional; method in brief: as §1

| SMILES | Activity (Staphylococcus aureus [1]) | Activity (Staphylococcus aureus [2]) | MIC (Staphylococcus aureus [1]) | MIC (Staphylococcus aureus [2]) |
| --- | --- | --- | --- | --- |
| CC1=CC(=O)CC(C)(C)[C@H]1/C=C/C(C)=C\C(=O)O | inactive | inactive |  |  |
| COC(=O)C(Cc1ccccc1)OC(CC(C)C)C(=O)O[C@H]1C(=O)C(CO)=C[C@@H](O)[C@@H]1O (stereo partly specified) | inactive | inactive |  |  |
| CC1=CC(=O)CC(C)(C)[C@@]1(O)/C=C/C(C)=C\C(=O)O | inactive | inactive |  |  |
| O=C(O[C@H]1C(=O)C(CO)=C[C@@H](O)[C@@H]1O)c1cccc(O)c1 | inactive | inactive |  |  |
| C/C=C(\C)c1cc(OC)cc(=O)o1 | inactive | inactive |  |  |
| COc1cc(/C(C)=C/CO)oc(=O)c1 | inactive | inactive |  |  |
| O=C1C(CO)=C[C@@H](O)[C@H]2O[C@@H]12 [EPOXYDON] |  |  | 128 µg/mL (≈ 820 µM) | 128 µg/mL (≈ 820 µM) |
| CC1=CC(=O)CC(C)(C)[C@@]1(O)/C=C/C(C)=C\C(=O)O[C@H]1C(=O)C(CO)=C[C@@H](O)[C@@H]1O [NIGROSPOXYDON A] |  |  | > 128 µg/mL | 64 µg/mL (≈ 152 µM) |
